Measurements reported in PubChem BioAssay AID624014 (Broad Institute, 2012).
Where “and” joins values, the source holds several entries; their conditions need not be identical. Equal entries are not always repeated.

tested on: Candida glabrata growth in glycerol medium, OD600, 48 h; test: single-agent C. glabrata growth inhibition on glycerol, dose response, glycerol medium, OD600, dry powder, set 4 (AID 624014)
Procedure, shortened: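 buffer or medium = CSM-glycerol medium | test system = Candida glabrata yeast cells, whole-organism growth assay | control set = amphotericin B at 10 µM as positive control | measured by = absorbance at 600 nm (OD600) as growth measure | schedule = compound exposure 48 h at 30 °C, static, humidified | doses = compounds delivered into wells by pin transfer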

Point of comparison: `CC1/C=C/C=C\C=C\C=C\C=C\C=C\C=C\C(O[C@H]2OC(C)C(O)C(N)C2O)CC2OC(O)(CC(O)CC(O)C(O)CCC(O)CC(O)CC(=O)OC(C)C(C)C1O)CC(O)C2C(=O)O` (stereo partly drawn), AC50 602 nM. Against it:
- CCOC(=O)N1C(=O)C2(CCCCC2)N(c2ccc(F)cc2)C1=S — 98-fold lower, 6.16 nM
- CCOC(=O)N1C(=O)C2(CCCCC2)N(c2cccc(C)c2)C1=S — 25-fold lower, 23.9 nM
- CCOC(=O)N1C(=O)C2(CCCCC2)N(c2ccc(Cl)cc2)C1=S — 44-fold lower, 13.8 nM
- C/C=C/[C@@H]1[C@H]2C[C@@H](C)CC[C@@H]2C(C)=C[C@H]1C(=O)c1c(O)c(-c2ccc(O)cc2)c[nH]c1=O — 4.1-fold higher, 2450 nM
- CCOC(=O)N1C(=O)C2(CCCCC2)N(c2ccccc2)C1=S — 31-fold lower, 19.4 nM
- CCOC(=O)N1C(=O)C2(CCCCC2)N(c2ccc(C#N)cc2)C1=S — 22-fold lower, 27.8 nM

With `CCOC(=O)N1C(=O)C2(CCCCC2)N(c2ccc(C)cc2)C1=S` the AC50 was 31.8 nM and 22.4 nM.
